Screening results as filed in PubChem.
CaV13 FRET inh = Disruptors of the CACNA1D IQ motif to Ca2+-dependent inactivation inhibitor domain association, primary screening, Förster resonance energy transfer in intact living …. HEK cells, CFP/YFP FRET ICDI-IQ, plate reader, 10 min; percent FRET-ratio fall versus neutral wells. inhibition, % at 12.3 µM. 340,000 compounds, 0.098% hits. AID 743397;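 active = mean replicate inhibition of at least 30% and at least 1% of replicates passing that level; inconclusive = only one of the two criteria is met; inactive = neither criterion is met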;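 also: 0% = median of the neutral control wells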
Runt-CBFb FRET = inhibitors of RUNX1 Runt–CBFb binding, primary screen, biochemical, FRET, Cerulean-Runt, Venus-CBFb, uHTS; Cerulean-Runt/Venus-CBFb FRET ratio 530/480, 1 h; inhibition, % at 20 µM; 220,000 compounds, 0.46% hits; Runt-related transcription factor 1 (Homo sapiens) + Core-binding factor subunit beta …;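 active = inhibition over about 50% at 20 µM in the single-dose screen, limit read from the data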;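 also: 0% = DMSO wells and 100% = excess unlabeled CBFb competitor control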
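Schedule: protein complex preformed 1 h, compound exposure 1 h, room temperature, dark; test system: Cerulean-labeled Runt domain protein; amount: 100 nM per protein; buffer or medium: Tris 50 mM pH 7.5, KCl, K2SO4, 0.01% BSA; read-out: loss of energy transfer signal; detection: FRET fluorescence; controls: 5 µM unlabeled CBFb as full-inhibition high control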
RanGTP-Imp inh = inhibitors of RanGTP-importin-beta interaction, primary screen, biochemical, FRET, CFP-Ran, YFP-importin-beta, homogeneous | cell-free CFP-Ran/YFP-importin-beta FRET ratio | inhibition, % (test concentration not listed) | 300,000 compounds, 1.1% hits | Ran GTPase (GTP-bound) - importin-beta complex;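 active = more than half of the replicate wells show a fall in the fluorescence ratio signal beyond about 16%, limit read from the data, passing the limit was not always enough; inconclusive = exactly half of the replicate wells pass the set limit; inactive = fewer than half of replicates pass the limit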;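 also: 0% = DMSO wells and 100% = Ran loaded with GDP instead of GTP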
Runt-SMMHC FRET = inhibitors of RUNX1 Runt–CBFb-SMMHC binding, primary screen, biochemical, FRET, Cerulean-Runt, Venus-CBFb-SMMHC, uHTS; 220,000 compounds, 0.74% hits; inhibition, % at 20 µM; Runt-related transcription factor 1 (Homo sapiens) + Core-binding factor subunit beta …; Cerulean-Runt/Venus-CBFb-SMMHC FRET ratio 530/480, 1 h;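 active = mean inhibition across duplicate retests at 20 µM reaching about 50%, limit read from the data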;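 also: 0% = DMSO wells and 100% = wells with excess untagged CBFb-SMMHC; inhibitors lower the FRET ratio by blocking Runt binding to CBFb-SMMHC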
Hck-Nef inh = inhibitors of Nef-activated human Hck kinase, primary screen, biochemical, Z-Lyte FRET, 384-well, Hck-YEEI; Tyrosine-protein kinase HCK (Homo sapiens), P08631; Recombinant Hck-YEEI plus Nef, Z-Lyte FRET kinase assay; inhibition, % at 20 µM; 220,000 compounds, 0.68% hits;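 active = Hck-Nef kinase inhibition above about 50%, limit read from the data; inactive = inhibition below that limit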;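 also: 0% = DMSO with Hck plus Nef and 100% = Hck alone without Nef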
Target sequence (P08631 whole entry, looked up): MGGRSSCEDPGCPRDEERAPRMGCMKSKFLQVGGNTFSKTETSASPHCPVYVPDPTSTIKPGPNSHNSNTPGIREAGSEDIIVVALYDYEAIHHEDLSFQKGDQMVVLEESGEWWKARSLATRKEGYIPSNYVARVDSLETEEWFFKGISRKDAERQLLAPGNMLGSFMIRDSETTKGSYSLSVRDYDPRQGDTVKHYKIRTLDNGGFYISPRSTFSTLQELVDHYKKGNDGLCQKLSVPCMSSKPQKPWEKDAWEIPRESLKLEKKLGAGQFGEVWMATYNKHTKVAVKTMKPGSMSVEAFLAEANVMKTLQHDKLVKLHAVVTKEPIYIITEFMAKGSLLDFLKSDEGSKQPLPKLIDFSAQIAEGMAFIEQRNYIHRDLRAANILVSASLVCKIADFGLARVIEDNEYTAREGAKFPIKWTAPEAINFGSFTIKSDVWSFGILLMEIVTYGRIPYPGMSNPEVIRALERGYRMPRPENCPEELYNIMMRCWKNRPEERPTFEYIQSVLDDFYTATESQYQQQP
Active calls of the source: *. The list is not random: actives were taken first. Their share in the collection is about 1.5%.

Screening Nc1c(C(=O)NCCCc2ccccc2)c2nc3ccccc3nc2n1Cc1cccs1 returned CaV13 FRET inh -4.3, Runt-CBFb FRET 4.8, RanGTP-Imp inh 66.4*, Runt-SMMHC FRET 25.2 and Hck-Nef inh 7.4.
Screening CCCOC(=O)c1c(N)n(Cc2cccs2)c2nc3ccccc3nc12 returned CaV13 FRET inh -5.0, Runt-CBFb FRET 40.1, RanGTP-Imp inh inconclusive, Runt-SMMHC FRET 107.5* and Hck-Nef inh 11.9.
For CC(C)CCOC(=O)c1c(N)n(CC2CCCO2)c2nc3ccccc3nc12 (stereo not given) the results were Runt-CBFb FRET 22.2, RanGTP-Imp inh 11.2, Runt-SMMHC FRET 64.8* and Hck-Nef inh 16.2.
`CN1CCN(Cc2cc(C(C)(C)C)c(O)c(C(C)(C)C)c2)CC1` gave CaV13 FRET inh -4.3, Runt-CBFb FRET -1.5, RanGTP-Imp inh -1.2, Runt-SMMHC FRET 1.8 and Hck-Nef inh -19.1.
CCCCn1c(N)c(C(=O)NCc2cccs2)c2nc3ccccc3nc21 was read as CaV13 FRET inh -2.2, RanGTP-Imp inh 68.2*, Runt-SMMHC FRET 76.5* and Hck-Nef inh 29.8.
`Nc1ncnc2c1ccn2[C@@H]1O[C@H](CO)[C@@H](O)[C@H]1O` gave RanGTP-Imp inh 3.7.
Screening CC(NCc1ccccc1Cl)C(O)c1ccccc1 (stereo not given) returned CaV13 FRET inh -7.3, Runt-CBFb FRET -0.7, RanGTP-Imp inh 5.4, Runt-SMMHC FRET -5.1 and Hck-Nef inh 1.6.
Screening CCCCn1c(N)c(C(=O)OCC2CCCO2)c2nc3ccccc3nc21 (stereo not given) returned CaV13 FRET inh -5.9, Runt-CBFb FRET 41.3, RanGTP-Imp inh inconclusive, Runt-SMMHC FRET 105.7* and Hck-Nef inh 25.7.
Screening CC(C)OP(=O)(O)NC(=O)c1ccccc1 returned CaV13 FRET inh 167.5*, Runt-CBFb FRET -1.1, RanGTP-Imp inh 2.6, Runt-SMMHC FRET -3.6 and Hck-Nef inh 19.9.
Cc1ccc(N2C(=O)NC(=O)/C(=C\c3ccc([N+](=O)[O-])o3)C2=O)cc1 was read as Runt-CBFb FRET 9.2, RanGTP-Imp inh -3.0, Runt-SMMHC FRET -10.9 and Hck-Nef inh 50.2*.
`CCCCCn1c(N)c(C(=O)NCc2cccs2)c2nc3ccccc3nc21` gave CaV13 FRET inh -8.8, Runt-CBFb FRET 3.1, RanGTP-Imp inh 55.7*, Runt-SMMHC FRET 18.8 and Hck-Nef inh 19.4.
C[C@]12CC[C@@H](O)C[C@@H]1CC[C@@H]1[C@@H]2CC[C@]2(C)[C@@H](O)CC[C@@H]12 was read as CaV13 FRET inh -4.2, Runt-CBFb FRET 0.2, RanGTP-Imp inh inconclusive, Runt-SMMHC FRET -0.7 and Hck-Nef inh -1.0.
COCCCNC(=O)c1c(NC(=O)c2ccccc2)n(Cc2ccccc2)c2nc3ccccc3nc12 was read as CaV13 FRET inh -3.6, RanGTP-Imp inh inconclusive and Hck-Nef inh 4.6.
Screening CC(C)OCCCNC(=O)c1c(N)n(CC2CCCO2)c2nc3ccccc3nc12 (stereo not given) returned CaV13 FRET inh -1.3, Runt-CBFb FRET 74.0*, RanGTP-Imp inh 102.6*, Runt-SMMHC FRET 61.5* and Hck-Nef inh 52.1*.
For CCCCn1c(NC(=O)c2ccco2)c(C(=O)OCC)c2nc3ccccc3nc21 the results were CaV13 FRET inh -3.7, Runt-CBFb FRET 18.4, RanGTP-Imp inh 71.1*, Runt-SMMHC FRET 60.4* and Hck-Nef inh 13.5.
COC(=O)C1=Nc2ccccc2/C1=C\c1c(O)n(C)c(=O)n(C)c1=O was read as CaV13 FRET inh -17.4, Runt-CBFb FRET 2.2, RanGTP-Imp inh -1.8, Runt-SMMHC FRET 1.0 and Hck-Nef inh 29.9.
Screening CCOC(=O)c1c(NC(=O)C(c2ccccc2)c2ccccc2)sc2c1C1CCN2CC1 returned Runt-CBFb FRET -2.1, RanGTP-Imp inh 0.5, Runt-SMMHC FRET -1.1 and Hck-Nef inh -0.6.
Screening CCOc1ccc(C2(C#N)CC[N+](C)(C)CC2)cc1 returned Runt-CBFb FRET -0.4, RanGTP-Imp inh -0.4, Runt-SMMHC FRET 4.9 and Hck-Nef inh -1.2.
c1ccc2c(N3CCNCC3)nsc2c1 was read as CaV13 FRET inh -6.6, Runt-CBFb FRET -1.7, RanGTP-Imp inh -2.6, Runt-SMMHC FRET 2.1 and Hck-Nef inh 20.2.
For N#Cc1c(N2CCNCC2)nc(-c2ccco2)c2c1CCCC2 the results were CaV13 FRET inh -4.7, Runt-CBFb FRET 0.0, RanGTP-Imp inh 3.0, Runt-SMMHC FRET 0.6 and Hck-Nef inh 67.2*.
`CCOC(=O)C1C(=O)NC23CCCC2C1c1ccccc1O3` (stereo not given) gave CaV13 FRET inh -3.7, Runt-CBFb FRET -1.6, RanGTP-Imp inh 2.4, Runt-SMMHC FRET 2.8 and Hck-Nef inh -0.8.
For CCCCOCCCn1c(N)c(C(=O)OCCOC)c2nc3ccccc3nc21 the results were Runt-CBFb FRET 44.4, RanGTP-Imp inh inconclusive, Runt-SMMHC FRET 103.4* and Hck-Nef inh 30.1.
For CCCCn1c(NS(=O)(=O)c2ccc(C)cc2)c(C(=O)OCC)c2nc3ccccc3nc21 the results were CaV13 FRET inh -1.9, Runt-CBFb FRET 9.6, RanGTP-Imp inh 75.3*, Runt-SMMHC FRET 58.5* and Hck-Nef inh 22.9.
Screening CC(C)CCn1c(N)c(C(=O)OCC2CCCO2)c2nc3ccccc3nc21 (stereo not given) returned Runt-CBFb FRET 38.2, RanGTP-Imp inh inconclusive, Runt-SMMHC FRET 82.1* and Hck-Nef inh 32.4.
For C[C@@H]1CN([C@H](C)CO)C(=O)CCCn2nncc2CO[C@H]1CN(C)C(=O)Oc1cccc2ccccc12 the results were CaV13 FRET inh -6.9.
CCOCCCn1c(N)c(C(=O)Nc2sc3c(c2C(=O)OC)CCCC3)c2nc3ccccc3nc21 was read as CaV13 FRET inh -3.6, Runt-CBFb FRET 40.6, RanGTP-Imp inh 2.8, Runt-SMMHC FRET 136.7* and Hck-Nef inh 3.1.
CCOC(=O)c1c(NC(=O)c2c(N)n(CCCOC)c3nc4ccccc4nc23)sc2c1CCCC2 was read as CaV13 FRET inh -7.7, Runt-CBFb FRET 68.8*, RanGTP-Imp inh 6.4, Runt-SMMHC FRET 100.9* and Hck-Nef inh 0.3.
CC(NC1=NCCS1)c1ccccc1 (stereo not given) was read as CaV13 FRET inh -15.7, Runt-CBFb FRET -0.5, RanGTP-Imp inh -0.5, Runt-SMMHC FRET 4.2 and Hck-Nef inh 19.9.
